Measured values taken from ChEMBL document CHEMBL1955854, “New retinoid derivatives as back-ups of Adarotene” (Bioorg Med Chem, 2012).

Key:
[1] = system: A-431; assay: Antitumor activity against human A431 cells xenografted in nude CD1 mouse assessed as tumor volume inhibition at 35 mg/kg, ip administered qd 3 times per week for 2 weeks relative to control; format: functional; conditions: A-431, ip, 336 h, route intraperitoneal, read-out: TGI
Method in brief: (§1)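 A431 epidermoid carcinoma cells (5 × 10⁶) from in vitro culture were injected s.c. into the right flank of CD1 nude mice on day 0, with 8 mice per group. Dosing began on day 3, at tumors of about 50 mm³, on a qdx3/wx2w schedule. Vehicle was 10% DMSO, 9% HPBCD and 14.4% PEG1000 in water. Tumor diameters were measured twice weekly by caliper, and TVI% was taken versus the vehicle group (Mann–Whitney).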

[2] = Chemical stability in aqueous buffer containing 5% DMSO and 5% tween 80 at pH 1.2 assessed as compound recovery in anoxic conditions after 3 hrs by UPLC analysis; format: physicochemical; conditions: read-out: Stability
Method in brief: (§2)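 Stability at 37 °C in aqueous buffer with 5% DMSO and 5% Tween 80 at pH 1.2, 6.8 or 7.4; percent recovery by HPLC/UPLC on BEH C18 column, water+0.1% TFA/acetonitrile gradient from 40% to 95% acetonitrile over 8 min, room temperature.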

[3] = system: NCI-H460; assay: Antiproliferative activity against human NCI-H460 cells incubated for 24 hrs drug exposure measured after 48 hrs of recovery by sulforhodamine B assay; format: functional, cell-based
[4] = system: Mus musculus; assay: Toxicity in nude CD1 mouse xenografted with human A431 cells assessed as body weight loss at 35 mg/kg, po administered qd 3 times per week for 2 weeks; format: organism-based, A-431; set-up: dose 35 mg/kg, route oral; conditions: in vivo, 336 h
Method in brief: (§3)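 CD1 nude mice bore s.c. A431 xenografts (5 × 10⁶ cells, right flank, 8 mice per group). Dosing started on day 3 on a qdx3/wx2w schedule, in vehicle of 10% DMSO, 9% HPBCD and 14.4% PEG1000 in water. Mice were weighed daily, and BWL% = 100 − (mean body weight day x / mean body weight day 1 × 100), with day 1 the first treatment day. The maximum BWL is reported.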

[5] = Solubility in water; format: physicochemical; conditions: buffer
[6] = Chemical stability in aqueous buffer containing 5% DMSO and 5% tween 80 at pH 7.4 assessed as compound recovery in anoxic conditions after 24 hrs by UPLC analysis; format: physicochemical; conditions: read-out: Stability; method in brief: as §2
[7] = Chemical stability in aqueous buffer containing 5% DMSO and 5% tween 80 at pH 1.2 assessed as compound recovery in anoxic conditions after 12 hrs by UPLC analysis; format: physicochemical; conditions: pH 1.2, 12 h; method in brief: as §2
[8] = system: A-431; assay: Antiproliferative activity against human A431 cells incubated for 24 hrs drug exposure measured after 48 hrs of recovery by sulforhodamine B assay; format: functional, cell-based
[9] = system: A-431; assay: Antitumor activity against human A431 cells xenografted in nude CD1 mouse assessed as tumor volume inhibition at 35 mg/kg, po administered qd 3 times per week for 2 weeks relative to control; format: functional; conditions: A-431, 336 h, read-out: TGI; method in brief: as §1
[10] = system: Mus musculus; assay: Toxicity in nude CD1 mouse xenografted with human A431 cells assessed as body weight loss at 35 mg/kg, ip administered qd 3 times per week for 2 weeks; format: organism-based, A-431; set-up: dose 35 mg/kg, route intraperitoneal; conditions: in vivo, 336 h; method in brief: as §3
[11] = Chemical stability in aqueous buffer containing 5% DMSO and 5% tween 80 at pH 6.8 assessed as compound recovery in anoxic conditions after 24 hrs by UPLC analysis; format: physicochemical; conditions: read-out: Stability; method in brief: as §2
[12] = system: NCI-H460; assay: Antitumor activity against human NCI-H460 cells xenografted in nude CD1 mouse assessed as tumor volume inhibition at 18 mg/kg, iv administered qd 3 times per week for 2 weeks relative to control; format: functional; conditions: NCI-H460, 336 h, read-out: TGI
Method in brief: (§4)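 CD1 nude mice given s.c. right-flank NCI-H460 (3 × 10⁶) or A431 (5 × 10⁶) cells from culture on day 0; eight mice per group. Dosing began day 3 at ~50 mm³ tumors; vehicle 10% DMSO, 9% HPBCD, 14.4% PEG1000 in water. Diameters taken biweekly by caliper; mice weighed daily, maximum BWL% reported; Mann–Whitney versus vehicle.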

[13] = system: Mus musculus; assay: Toxicity in nude CD1 mouse xenografted with human A431 cells assessed as body weight loss at 37 mg/kg, iv administered qd 3 times per week for 2 weeks; format: organism-based, A-431; set-up: dose 37 mg/kg, route intravenous; conditions: in vivo, 336 h; method in brief: as §4
[14] = Toxicity in iv dosed nude CD1 mouse xenografted with human A431 cells assessed as mortality administered qd 3 times per week for 2 weeks; format: organism-based, A-431; conditions: in vivo
[15] = system: Mus musculus; assay: Toxicity in nude CD1 mouse xenografted with human NCI-H460 NSCLC cells assessed as body weight loss at 18 mg/kg, iv administered qd 3 times per week for 2 weeks; format: organism-based; set-up: dose 18 mg/kg, route intravenous; conditions: in vivo, 336 h; method in brief: as §4
[16] = system: A-431; assay: Antitumor activity against human A431 cells xenografted in nude CD1 mouse assessed as tumor volume inhibition at 37 mg/kg, iv administered qd 3 times per week for 2 weeks relative to control; format: functional; conditions: A-431, 336 h, read-out: TGI; method in brief: as §4
[17] = Chemical stability in aqueous buffer containing 5% DMSO and 5% tween 80 at pH 7.4 assessed as compound recovery in anoxic conditions after 6 hrs by UPLC analysis; format: physicochemical; conditions: read-out: Stability; method in brief: as §2
[18] = system: A-431; assay: Antitumor activity against human A431 cells xenografted in nude CD1 mouse assessed as tumor volume inhibition at 10 mg/kg, iv administered qd 3 times per week for 2 weeks relative to control; format: functional; conditions: A-431, 336 h, read-out: TGI; method in brief: as §4
[19] = Chemical stability in aqueous buffer containing 5% DMSO and 5% tween 80 at pH 6.8 assessed as compound recovery in anoxic conditions after 6 hrs by UPLC analysis; format: physicochemical; conditions: read-out: Stability; method in brief: as §2
[20] = system: Mus musculus; assay: Toxicity in nude CD1 mouse xenografted with human A431 cells assessed as body weight loss at 10 mg/kg, iv administered qd 3 times per week for 2 weeks; format: organism-based, A-431; set-up: dose 10 mg/kg, route intravenous; conditions: in vivo, 336 h; method in brief: as §4
[21] = system: Plasma; assay: Prodrug conversion in mouse plasma assessed as drug concentration at 3 hrs; format: ADME, cell-free
Method in brief: (§5)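 Prodrugs already shown stable at pH 1.2, 6.8 and 7.4 were incubated in murine plasma and sampled over time up to 6 h. A parallel incubation used murine plasma pretreated with the esterase inhibitor PMSF (phenylmethyl sulfonyl fluoride).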

[22] = system: Mus musculus; assay: Toxicity in nude CD1 mouse xenografted with human A431 cells assessed as body weight loss at 40 mg/kg, ip administered qd 3 times per week for 2 weeks; format: organism-based, A-431; set-up: dose 40 mg/kg, route intraperitoneal; conditions: in vivo, 336 h; method in brief: as §3
[23] = system: A-431; assay: Antitumor activity against human A431 cells xenografted in nude CD1 mouse assessed as tumor volume inhibition at 40 mg/kg, po administered qd 3 times per week for 2 weeks relative to control; format: functional; conditions: A-431, 336 h, read-out: TGI; method in brief: as §1
[24] = system: Plasma; assay: Prodrug conversion in mouse plasma assessed as drug concentration at 1 hr; format: ADME, cell-free; method in brief: as §5
[25] = system: Plasma; assay: Prodrug conversion in mouse plasma assessed as drug concentration at 6 hrs; format: ADME, cell-free; method in brief: as §5
[26] = system: Plasma; assay: Prodrug conversion in mouse plasma assessed as drug concentration at 0.5 hrs; format: ADME, cell-free; method in brief: as §5
[27] = system: Plasma; assay: Prodrug conversion in mouse plasma assessed as drug concentration at 6 hrs in presence of esterase inhibitor PMSF; format: ADME, cell-free; method in brief: as §5
[28] = system: A-431; assay: Antitumor activity against human A431 cells xenografted in nude CD1 mouse assessed as tumor volume inhibition at 40 mg/kg, ip administered qd 3 times per week for 2 weeks relative to control; format: functional; conditions: A-431, ip, 336 h, route intraperitoneal, read-out: TGI; method in brief: as §1
[29] = system: Mus musculus; assay: Toxicity in nude CD1 mouse xenografted with human A431 cells assessed as body weight loss at 40 mg/kg, po administered qd 3 times per week for 2 weeks; format: organism-based, A-431; set-up: dose 40 mg/kg, route oral; conditions: in vivo, 336 h; method in brief: as §3

Compound: Cl.NCCCCNC(=O)Oc1ccc(-c2ccc(/C=C/C(=O)O)cc2)cc1C12CC3CC(CC(C3)C1)C2
- inhibition in vivo at 35 mg/kg [1]: 1%
- remaining at 3 h [2]: > 99%
- IC50 [3]: 2600 nM
- Activity [4]: 3%
- solubility [5]: Insoluble
- remaining at 24 h [6]: > 99%
- Stability [7]: Stable
- IC50 [8]: 3400 nM
- inhibition in vivo at 35 mg/kg [9]: 0%
- Activity [10]: 6%
- remaining at 24 h [11]: > 99%

Compound: O=C(O)/C=C/c1ccc(-c2ccc(OC(=O)CCCN3CCOCC3)c(C34CC5CC(CC(C5)C3)C4)c2)cc1
- inhibition in vivo at 18 mg/kg [12]: 37%
- Activity [13]: 18%
- remaining at 3 h [2]: > 99%
- MTD at 336 h [14]: 18 mg/kg
- Activity [15]: 10%
- IC50 [3]: 220 nM
- inhibition in vivo at 37 mg/kg [16]: 59%
- remaining at 6 h [17]: 99%
- inhibition in vivo at 10 mg/kg [18]: 34%
- remaining at 6 h [19]: 99%
- solubility [5]: Insoluble
- Activity [20]: 0%
- remaining at 24 h [6]: 88%
- Stability [7]: Stable
- IC50 [8]: 340 nM
- remaining at 24 h [11]: 90%

Compound: Cl.O=C(O)/C=C/c1ccc(-c2ccc(OC(=O)N3CCC(N4CCCCC4)CC3)c(C34CC5CC(CC(C5)C3)C4)c2)cc1
- Drug metabolism [21]: 100%
- Activity [22]: 0%
- remaining at 3 h [2]: > 99%
- inhibition in vivo at 40 mg/kg [23]: 22%
- Drug metabolism [24]: 100%
- IC50 [3]: > 10000 nM
- Drug metabolism [25]: 100%
- Drug metabolism [26]: 100%
- Drug metabolism [27]: 4.13%
- inhibition in vivo at 40 mg/kg [28]: 26%
- solubility [5]: Insoluble
- remaining at 24 h [6]: > 99%
- Stability [7]: Stable
- IC50 [8]: > 10000 nM
- Activity [29]: 4%
- remaining at 24 h [11]: > 99%
